The source of these data is ChEMBL document CHEMBL1132334, “Discovery of 1,6-naphthyridines as a novel class of potent and selective human cytomegalovirus inhibitors” (J Med Chem, 1999).

Converted amounts (≈) assume the structure as drawn.

One assay deals with Human betaherpesvirus 5. As to the kind of experiment: Anti-HCMV activity in the human fibroblast Hs 68 cell line. The class given is functional, organism-based. To be noted: Human betaherpesvirus 5, Hs68. The procedure, abridged: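 Hs68 human fibroblasts infected with HCMV strain AD169 at MOI 0.001, with or without compound, incubated 7 days. Plaques then counted under the microscope. Mean of duplicate values, experiments done at least twice.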

Assay [1] concerns Hs68. As to the kind of experiment: Cytotoxicity in the human fibroblast Hs 68 cell line. It counts as functional. In outline: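 Hs68 fibroblasts plated at 1000 cells/well and incubated overnight. Medium then replaced with compound, six serial 2-fold dilutions (3.2-100 µg/mL) in triplicate, for 72 h. Proliferation read by [³H]thymidine uptake with scintillation counting and expressed as percent of untreated control; CC50 is the concentration giving 50% inhibition.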

Assay [2] deals with Hs68. As to the kind of experiment: Cytotoxicity in the Hs 68 cell line. It counts as functional. Particulars: Homo sapiens.

As to `CC(C)Oc1ccccc1CNC(=O)c1ccc2cncc(Cl)c2n1`, the IC50 (commonly the concentration needed to halve the response being measured) in the assay on Human betaherpesvirus 5 is 0.03 µg/mL (≈ 0.0843 µM). For the same compound, in the assay with Hs68 [1], half-maximal cytotoxicity (CC50) was put at 6 µg/mL (≈ 16.9 µM).
Consider `COc1cccc(CNC(=O)c2ccc3cnccc3n2)c1`, for which, in the assay on Hs68 [2], it took 100 µg/mL (≈ 341 µM) to reach half-maximal cytotoxicity (CC50). In addition, in the assay with Human betaherpesvirus 5, the IC50 amounted to 2.1 µg/mL (≈ 7.16 µM).
The corresponding values for `COc1ccc(CNC(=O)c2ccc3cnccc3n2)cc1` are 50 µg/mL (≈ 170 µM) and more than 50 µg/mL.
The compound `O=C(NCc1ccccc1)c1ccc2cnccc2n1` registered an IC50 with Human betaherpesvirus 5 of 1 µg/mL (≈ 3.8 µM). For the same compound, the midpoint of cytotoxicity in the assay with Hs68 [1], the CC50, lay at 71 µg/mL (≈ 270 µM).
The corresponding values for `CC(C)Oc1ccccc1CNC(=O)c1ccc2cncc(Br)c2n1` are 0.15 µg/mL (≈ 0.375 µM) and 9 µg/mL (≈ 22.5 µM).
The corresponding values for `CC(C)Oc1cccc(CNC(=O)c2ccc3cnccc3n2)c1` are 3.6 µg/mL (≈ 11.2 µM) and 8.4 µg/mL (≈ 26.1 µM).
The corresponding values for `O=C(NCc1ccc(Br)cc1)c1ccc2cnccc2n1` are more than 10 µg/mL and 10 µg/mL (≈ 29.2 µM).
For the compound `O=C(Nc1ccccc1)c1ccc2cnccc2n1`, the CC50 (usually the concentration at which the toxic effect on the cells reaches its halfway point) in the assay with Hs68 [2] came to 50 µg/mL (≈ 201 µM). The IC50 in the assay with Human betaherpesvirus 5 came to 50 µg/mL (≈ 201 µM).
With `CC[C@@H](C)Oc1ccccc1CNC(=O)c1ccc2cnccc2n1`, 0.003 µg/mL (≈ 0.00894 µM) corresponded to half-maximal inhibition in the assay on Human betaherpesvirus 5 (IC50). In the assay on Hs68 [1], this compound came in with a CC50 of 0.1 µg/mL (≈ 0.298 µM).
The corresponding values for `CC(C)(C)Oc1ccccc1CNC(=O)c1ccc2cnccc2n1` are 0.04 µg/mL (≈ 0.119 µM) and 4.4 µg/mL (≈ 13.1 µM).
For `O=C(NCc1ccccc1Br)c1ccc2cnccc2n1`, the IC50 with Human betaherpesvirus 5 is 0.7 µg/mL (≈ 2.05 µM). The CC50 in the assay on Hs68 [1] is 100 µg/mL (≈ 292 µM).
The corresponding values for `CC[C@H](C)Oc1ccccc1CNC(=O)c1ccc2cnccc2n1` are 0.03 µg/mL (≈ 0.0894 µM) and 3.1 µg/mL (≈ 9.24 µM).
The corresponding values for `C=Cc1cncc2ccc(C(=O)NCc3ccccc3OC(C)C)nc12` are 0.003 µg/mL (≈ 0.00864 µM) and 17 µg/mL (≈ 48.9 µM).
The corresponding values for `O=C(NCCc1ccccc1)c1ccc2cnccc2n1` are 0.78 µg/mL (≈ 2.81 µM) and 5 µg/mL (≈ 18 µM).
In the assay with Human betaherpesvirus 5, `O=C(NCc1cccc(Br)c1)c1ccc2cnccc2n1` yielded an IC50 of 2.2 µg/mL (≈ 6.43 µM). The compound further gave a CC50 with Hs68 [1] of 50 µg/mL (≈ 146 µM).
In turn, `COc1ccccc1CCNC(=O)c1ccc2cnccc2n1` gave a CC50 in the assay with Hs68 [2] of 17 µg/mL (≈ 55.3 µM). The compound also showed an IC50 in the assay on Human betaherpesvirus 5 of 6 µg/mL (≈ 19.5 µM).
As to `Cc1cncc2ccc(C(=O)NCc3ccccc3OC(C)C)nc12`, inhibition with Human betaherpesvirus 5 was half-maximal at 0.0004 µg/mL (≈ 0.00119 µM) (IC50). In the assay on Hs68 [1], this compound registered a CC50 of 3 µg/mL (≈ 8.94 µM).
The corresponding values for `CC(C)Oc1ccccc1CNC(=O)c1ccc2cnccc2n1` are 0.005 µg/mL (≈ 0.0156 µM) and 2.5 µg/mL (≈ 7.78 µM).
The corresponding values for `COc1ccccc1CNC(=O)c1cc(C)c2cnccc2n1` are 11 µg/mL (≈ 35.8 µM) and 8 µg/mL (≈ 26 µM).
`Nc1nc2c(ncn2COC(CO)CO)c(=O)[nH]1` [GANCICLOVIR]: the half-maximal cytotoxic concentration (CC50) in the assay on Hs68 [2] turned out to be 12.5 µg/mL (≈ 49 µM). This compound also returned an IC50 with Human betaherpesvirus 5 of 0.3 µg/mL (≈ 1.18 µM).
